What was measured:
Pseudoalteromonas ulvae [1] = assay: Anti-biofilm activity against Pseudoalteromonas ulvae TC14 assessed as inhibition of bacterial adhesion incubated for 15 hrs at 20 degC by Syto 61 dye based fluorescence assay; type: functional, organism-based
In short: (§1)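 Biofilm formation (adhesion) of the marine strains was measured with the Syto 61 fluorophore, using a method adapted from Leroy et al. Compounds were first screened at 200 µM, and the value is % adhesion at that concentration. EC50 values were derived from the same assay.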

[2] = test system: Pseudoalteromonas lipolytica; assay: Anti-biofilm activity against Pseudoalteromonas lipolytica TC8 assessed as inhibition of bacterial adhesion incubated for 15 hrs at 20 degC by Syto 61 dye based fluorimetric assay; type: functional, organism-based; in short: as §1
Paracoccus sp. [3] = assay: Anti-biofilm activity against Paracoccus sp. 4M6 assessed as bacterial adhesion at 200 uM incubated for 15 hrs at 20 degC by Syto 61 dye based fluorimetric assay relative to control; type: functional; in short: as §1
[4] = test system: Pseudoalteromonas lipolytica; assay: Anti-biofilm activity against Pseudoalteromonas lipolytica TC8 assessed as bacterial adhesion at 200 uM incubated for 15 hrs at 20 degC by Syto 61 dye based fluorimetric assay relative to control; type: functional; in short: as §1
Paracoccus sp. [5] = assay: Anti-biofilm activity against Paracoccus sp. 4M6 assessed as inhibition of bacterial adhesion incubated for 15 hrs at 20 degC by Syto 61 dye based fluorimetric assay; type: functional, organism-based; in short: as §1
Pseudoalteromonas ulvae [6] = assay: Anti-biofilm activity against Pseudoalteromonas ulvae TC14 assessed as bacterial adhesion at 200 uM incubated for 15 hrs at 20 degC by Syto 61 dye based fluorescence assay relative to control; type: functional; in short: as §1
Pseudoalteromonas ulvae [7] = assay: Effect on cell viability of Pseudoalteromonas ulvae TC14 at 5 uM measured after 6 hrs by resazurin dye based fluorescence assay; type: organism-based
In short: (§2)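 Viability was scored with resazurin, following the same protocol as the Syto 61 antiadhesion assay. Compounds were tested at 5, 10, 20, 50, 100 and 200 µM on each strain, and the 5 and 100 µM points are the ones reported.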

Pseudoalteromonas ulvae [8] = assay: Effect on cell viability of Pseudoalteromonas ulvae TC14 at 100 uM measured after 6 hrs by resazurin dye based fluorescence assay; type: organism-based; in short: as §2
[9] = test system: Pseudoalteromonas lipolytica; assay: Growth inhibition of Pseudoalteromonas lipolytica TC8 at 100 uM measured every hr for 6 hrs by turbidimetric method; type: organism-based; details: in vivo
In short: (§3)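 Bacterial growth of TC14, TC8 and 4M6 was followed with test compounds at 100 µM. Ampicillin at 5 µM served as the reference antibiotic.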

[10] = test system: Pseudoalteromonas lipolytica; assay: Effect on cell viability of Pseudoalteromonas lipolytica TC8 at 100 uM measured after 6 hrs by resazurin dye based fluorescence assay; type: organism-based; in short: as §2
Paracoccus sp. [11] = assay: Growth inhibition of Paracoccus sp. 4M6 at 100 uM measured every hr for 6 hrs by turbidimetric method; type: organism-based; details: in vivo; in short: as §3
Paracoccus sp. [12] = assay: Effect on cell viability of Paracoccus sp. 4M6 at 100 uM measured after 6 hrs by resazurin dye based fluorescence assay; type: organism-based; in short: as §2
[13] = test system: Pseudoalteromonas lipolytica; assay: Effect on cell viability of Pseudoalteromonas lipolytica TC8 at 5 uM measured after 6 hrs by resazurin dye based fluorescence assay; type: organism-based; in short: as §2
Paracoccus sp. [14] = assay: Effect on cell viability of Paracoccus sp. 4M6 at 5 uM measured after 6 hrs by resazurin dye based fluorescence assay; type: organism-based; in short: as §2
Pseudoalteromonas ulvae [15] = assay: Growth inhibition of Pseudoalteromonas ulvae TC14 at 100 uM measured every hr for 6 hrs by turbidimetric method; type: organism-based; details: in vivo; in short: as §3
[16] = Pseudoalteromonas ulvae, TC14, 15 h
[17] = Pseudoalteromonas lipolytica, TC8, 15 h
[18] = Paracoccus sp. (in: a-proteobacteria), 4M6, 15 h

## CN(C)CCOc1ccc(CCn2cc(-c3cccc(-c4cn(CCc5ccc(OCCN(C)C)c(Br)c5)nn4)c3)nn2)cc1Br
Pseudoalteromonas ulvae [1]; [16]
  EC50: > 200 µM
[2]; [17]
  EC50: > 200 µM
Paracoccus sp. [3]
  Activity: 66.9%
[4]
  Activity: 65.1%
Paracoccus sp. [5]; [18]
  EC50: > 200 µM
Pseudoalteromonas ulvae [6]
  Activity: 62.2%

## COc1ccc(CCn2cc(CCCCc3cn(CCc4ccc(OC)c(Br)c4)nn3)nn2)cc1Br
Pseudoalteromonas ulvae [1]; [16]
  EC50: > 200 µM
[2]; [17]
  EC50: > 200 µM
Paracoccus sp. [3]
  Activity: 50.9%
Paracoccus sp. [5]; [18]
  EC50: > 200 µM

## CN(C)CCCOc1ccc(CCn2cc(CCCc3cn(CCc4ccc(OCCCN(C)C)c(Br)c4)nn3)nn2)cc1Br
Pseudoalteromonas ulvae [1]; [16]
  EC50: > 200 µM
[2]; [17]
  EC50: > 200 µM
Paracoccus sp. [3]
  Activity: 77.2%
Paracoccus sp. [5]; [18]
  EC50: > 200 µM

## COc1ccc(CCn2cc(CCCc3cn(CCc4ccc(OC)c(Br)c4)nn3)nn2)cc1Br
Pseudoalteromonas ulvae [1]; [16]
  EC50: > 200 µM
[2]; [17]
  EC50: > 200 µM
Paracoccus sp. [3]
  Activity: 49.2%
[4]
  Activity: 50%
Paracoccus sp. [5]; [18]
  EC50: > 200 µM

## CN(C)CCOc1ccc(CCn2cc(CCCCCCc3cn(CCc4ccc(OCCN(C)C)c(Br)c4)nn3)nn2)cc1Br
Pseudoalteromonas ulvae [1]; [16]
  EC50: > 200 µM
[2]; [17]
  EC50: > 200 µM
Paracoccus sp. [3]
  Activity: 59.5%
[4]
  Activity: 54.4%
Paracoccus sp. [5]; [18]
  EC50: > 200 µM

## CN(C)CCOc1ccc(CCn2cc(-c3ccc(-c4cn(CCc5ccc(OCCN(C)C)c(Br)c5)nn4)cc3)nn2)cc1Br
Pseudoalteromonas ulvae [7]
  Activity: Non-Toxic
Pseudoalteromonas ulvae [8]
  Activity: Toxic
Pseudoalteromonas ulvae [1]; [16]
  EC50: 0.9 µM
[9]
  growth inhibition (GI): Toxic
[10]
  Activity: Toxic
[2]; [17]
  EC50: 5.1 µM
Paracoccus sp. [3]
  Activity: 10.1%
Paracoccus sp. [11]
  growth inhibition (GI): Toxic
Paracoccus sp. [12]
  Activity: Toxic
[4]
  Activity: 14.6%
[13]
  Activity: Non-Toxic
Paracoccus sp. [5]; [18]
  EC50: 5.1 µM
Pseudoalteromonas ulvae [6]
  Activity: 0%
Paracoccus sp. [14]
  Activity: Non-Toxic
Pseudoalteromonas ulvae [15]
  growth inhibition (GI): Toxic

## CN(C)CCCOc1ccc(CCn2cc(CCCCCCc3cn(CCc4ccc(OCCCN(C)C)c(Br)c4)nn3)nn2)cc1Br
Pseudoalteromonas ulvae [1]; [16]
  EC50: > 200 µM
[2]; [17]
  EC50: > 200 µM
Paracoccus sp. [3]
  Activity: 84.7%
[4]
  Activity: 72.3%
Paracoccus sp. [5]; [18]
  EC50: > 200 µM
Pseudoalteromonas ulvae [6]
  Activity: 71%

## COc1ccc(CCn2cc(CNCc3cn(CCc4ccc(OC)c(Br)c4)nn3)nn2)cc1Br
Paracoccus sp. [3]
  Activity: 46.3%
Paracoccus sp. [5]; [18]
  EC50: 194 µM

## Oc1ccc(CCn2cc(COCc3cn(CCc4ccc(O)c(Br)c4)nn3)nn2)cc1Br
Paracoccus sp. [3]
  Activity: 47.8%
[4]
  Activity: 50.3%
Paracoccus sp. [5]; [18]
  EC50: 198 µM
Pseudoalteromonas ulvae [6]
  Activity: 40.3%

## CN(C)CCCOc1ccc(CCn2cc(CCCCc3cn(CCc4ccc(OCCCN(C)C)c(Br)c4)nn3)nn2)cc1Br
Pseudoalteromonas ulvae [1]; [16]
  EC50: > 200 µM
[2]; [17]
  EC50: > 200 µM
Paracoccus sp. [3]
  Activity: 80.7%
[4]
  Activity: 89.2%
Paracoccus sp. [5]; [18]
  EC50: > 200 µM
Pseudoalteromonas ulvae [6]
  Activity: 66.5%

## COc1ccc(CCn2cc(COCc3cn(CCc4ccc(OC)c(Br)c4)nn3)nn2)cc1Br
Paracoccus sp. [3]
  Activity: 44.9%
[4]
  Activity: 42.8%
Paracoccus sp. [5]; [18]
  EC50: 164 µM
Pseudoalteromonas ulvae [6]
  Activity: 38.5%

## Oc1ccc(CCn2cc(-c3cccc(-c4cn(CCc5ccc(O)c(Br)c5)nn4)c3)nn2)cc1Br
Pseudoalteromonas ulvae [1]; [16]
  EC50: > 200 µM
[2]; [17]
  EC50: > 200 µM
Paracoccus sp. [3]
  Activity: 61.5%
[4]
  Activity: 66.5%
Paracoccus sp. [5]; [18]
  EC50: > 200 µM
Pseudoalteromonas ulvae [6]
  Activity: 56.8%

## CN(C)CCCOc1ccc(CCn2cc(-c3cccc(-c4cn(CCc5ccc(OCCCN(C)C)c(Br)c5)nn4)c3)nn2)cc1Br
Pseudoalteromonas ulvae [1]; [16]
  EC50: > 200 µM
[2]; [17]
  EC50: > 200 µM
Paracoccus sp. [3]
  Activity: 78.1%
[4]
  Activity: 71.6%
Paracoccus sp. [5]; [18]
  EC50: > 200 µM
Pseudoalteromonas ulvae [6]
  Activity: 65.3%

## CN(C)CCOc1ccc(CCn2cc(CCCc3cn(CCc4ccc(OCCN(C)C)c(Br)c4)nn3)nn2)cc1Br
Pseudoalteromonas ulvae [1]; [16]
  EC50: > 200 µM
[2]; [17]
  EC50: > 200 µM
Paracoccus sp. [3]
  Activity: 51.5%
[4]
  Activity: 57%
Paracoccus sp. [5]; [18]
  EC50: > 200 µM

## Oc1ccc(CCn2cc(-c3ccc(-c4cn(CCc5ccc(O)c(Br)c5)nn4)cc3)nn2)cc1Br
Pseudoalteromonas ulvae [1]; [16]
  EC50: 40.9 µM
[2]; [17]
  EC50: > 200 µM
Paracoccus sp. [3]
  Activity: 31.8%
Paracoccus sp. [5]; [18]
  EC50: 59.9 µM
Pseudoalteromonas ulvae [6]
  Activity: 31.1%

## tributyltin-oxide
Pseudoalteromonas ulvae [1]
  EC50: 0.7 µM
[2]
  EC50: 7 µM
Paracoccus sp. [5]
  EC50: 4 µM

## Oc1ccc(CCn2cc(CCCCc3cn(CCc4ccc(O)c(Br)c4)nn3)nn2)cc1Br
Pseudoalteromonas ulvae [1]; [16]
  EC50: > 200 µM
[2]; [17]
  EC50: > 200 µM
Paracoccus sp. [3]
  Activity: 52.4%
Paracoccus sp. [5]; [18]
  EC50: > 200 µM

## CN(C)CCOc1ccc(CCn2cc(CCCCc3cn(CCc4ccc(OCCN(C)C)c(Br)c4)nn3)nn2)cc1Br
Pseudoalteromonas ulvae [1]; [16]
  EC50: > 200 µM
[2]; [17]
  EC50: > 200 µM
Paracoccus sp. [3]
  Activity: 57.4%
[4]
  Activity: 58.5%
Paracoccus sp. [5]; [18]
  EC50: > 200 µM

## CN(C)CCCOc1ccc(CCn2cc(COCc3cn(CCc4ccc(OCCCN(C)C)c(Br)c4)nn3)nn2)cc1Br
[2]; [17]
  EC50: > 200 µM
Paracoccus sp. [3]
  Activity: 53.7%
Paracoccus sp. [5]; [18]
  EC50: > 200 µM

## Oc1ccc(CCn2cc(CCCc3cn(CCc4ccc(O)c(Br)c4)nn3)nn2)cc1Br
Pseudoalteromonas ulvae [1]; [16]
  EC50: > 200 µM
[2]; [17]
  EC50: > 200 µM
Paracoccus sp. [3]
  Activity: 83.4%
[4]
  Activity: 63.5%
Paracoccus sp. [5]; [18]
  EC50: > 200 µM
Pseudoalteromonas ulvae [6]
  Activity: 53.1%

## CN(C)CCOc1ccc(CCn2cc(COCc3cn(CCc4ccc(OCCN(C)C)c(Br)c4)nn3)nn2)cc1Br
Pseudoalteromonas ulvae [1]; [16]
  EC50: 91.8 µM
Paracoccus sp. [3]
  Activity: 40.4%
Paracoccus sp. [5]; [18]
  EC50: 146 µM

## COc1ccc(CCn2cc(-c3cccc(-c4cn(CCc5ccc(OC)c(Br)c5)nn4)c3)nn2)cc1Br
Pseudoalteromonas ulvae [1]; [16]
  EC50: > 200 µM
[2]; [17]
  EC50: > 200 µM
Paracoccus sp. [3]
  Activity: 76.2%
[4]
  Activity: 101.1%
Paracoccus sp. [5]; [18]
  EC50: > 200 µM
Pseudoalteromonas ulvae [6]
  Activity: 74.1%

## CN(C)CCCOc1ccc(CCn2cc(CNCc3cn(CCc4ccc(OCCCN(C)C)c(Br)c4)nn3)nn2)cc1Br
Pseudoalteromonas ulvae [1]; [16]
  EC50: > 200 µM
Paracoccus sp. [3]
  Activity: 56.3%
Paracoccus sp. [5]; [18]
  EC50: > 200 µM
Pseudoalteromonas ulvae [6]
  Activity: 45%

## COc1ccc(CCn2cc(CCCCCCc3cn(CCc4ccc(OC)c(Br)c4)nn3)nn2)cc1Br
Pseudoalteromonas ulvae [1]; [16]
  EC50: > 200 µM
[2]; [17]
  EC50: > 200 µM
Paracoccus sp. [3]
  Activity: 69.2%
[4]
  Activity: 78.3%
Paracoccus sp. [5]; [18]
  EC50: > 200 µM
Pseudoalteromonas ulvae [6]
  Activity: 62.7%

## Oc1ccc(CCn2cc(CNCc3cn(CCc4ccc(O)c(Br)c4)nn3)nn2)cc1Br
Pseudoalteromonas ulvae [1]; [16]
  EC50: 59.9 µM
[2]; [17]
  EC50: 80.3 µM
Paracoccus sp. [3]
  Activity: 27.9%
Paracoccus sp. [5]; [18]
  EC50: 88.3 µM

## CN(C)CCOc1ccc(CCn2cc(CNCc3cn(CCc4ccc(OCCN(C)C)c(Br)c4)nn3)nn2)cc1Br
Paracoccus sp. [3]
  Activity: 51.8%
Paracoccus sp. [5]; [18]
  EC50: > 200 µM
Pseudoalteromonas ulvae [6]
  Activity: 40.9%

## Oc1ccc(CCn2cc(CCCCCCc3cn(CCc4ccc(O)c(Br)c4)nn3)nn2)cc1Br
Pseudoalteromonas ulvae [1]; [16]
  EC50: > 200 µM
[2]; [17]
  EC50: > 200 µM
Paracoccus sp. [3]
  Activity: 78.1%
[4]
  Activity: 75%
Paracoccus sp. [5]; [18]
  EC50: > 200 µM
Pseudoalteromonas ulvae [6]
  Activity: 61.7%

Reference: ChEMBL document CHEMBL4330109, “Parallel synthesis of a bis-triazoles library as psammaplin A analogues: A new wave of antibiofilm compounds?” (Bioorg Med Chem Lett, 2019)
